Our source for the Activity, IC50 and inhibition values is ChEMBL document CHEMBL4270516, “Screening serine/threonine and tyrosine kinase inhibitors for histidine kinase inhibition” (Bioorg Med Chem, 2018).

The structures appear in SMILES notation. Calls of active or inactive are those of the source. The calls are words filed in the database; no cut-off is given here.

Test [1] has as its system Pseudomonas aeruginosa. Put plainly: Bactericidal activity against methicillin-sensitive Pseudomonas aeruginosa PAO1 at 400 uM after 18 hrs by resazurin-dye based fluorescence assay. The format is functional, organism-based. The method, boiled down:
(§1)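 Viability of methicillin-sensitive S. aureus and P. aeruginosa after treatment, judged by optical density and resazurin indicator dye relative to a DMSO control.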
Background: The colour change of resazurin is a common sign of viable cells or microbes.

Test [2] relates to Staphylococcus aureus. Kind of test: Antibiofilm activity against methicillin-sensitive Staphylococcus aureus MSSA 447 at 112.5 to 500 uM after 18 hrs by crystal violet staining-based assay. Type of test: functional, organism-based. The method, boiled down:
(§2)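 Biofilm formation by S. aureus and P. aeruginosa quantified by crystal violet staining, compared against DMSO-treated bacteria.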

A short description of test [3]: Inhibition of ADP-BODIPY binding to Thermotoga maritima HK853 in presence of Triton X-100 by fluorescence polarization assay. In general terms: In fluorescence polarisation assays a small probe gives low polarisation when free and higher when bound to something large.
Test [4] can be described thus: Inhibition of ADP-BODIPY binding to Thermotoga maritima HK853 after day 1 by fluorescence polarization assay.
A short description of test [5]: Inhibition of Thermotoga maritima HK853 autophosphorylation using compound at non-aggregating concentration after 30 mins in presence of [gamma-33P]-ATP by phosphorescence-based assay. The method, boiled down: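 Coupled competition-aggregation assay with HK853 (T. maritima) and VicK (S. pneumoniae); enzymatic autophosphorylation followed with [γ-33P]ATP.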
The nature of test [6]: Inhibition of ADP-BODIPY binding to Thermotoga maritima HK853 after day 2 by fluorescence polarization assay.
For test [7], the system named is Pseudomonas aeruginosa. Kind of test: Antibiofilm activity against methicillin-sensitive Pseudomonas aeruginosa PAO1 at 112.5 to 500 uM after 18 hrs by crystal violet staining-based assay. The format is functional, organism-based. The essentials: as §2
For test [8], the system named is Staphylococcus aureus. Put plainly: Bactericidal activity against methicillin-sensitive Staphylococcus aureus MSSA 447 at 400 uM after 18 hrs by resazurin-dye based fluorescence assay. Type of test: functional, organism-based. The essentials:
as §1

The nature of test [9]: Inhibition of ADP-BODIPY binding to Thermotoga maritima HK853 by fluorescence polarization assay.
In test [10] the test system is Thermotoga maritima. Put plainly: Inhibition of ADP-BODIPY binding to Thermotoga maritima HK853 at 100 uM by fluorescence polarization assay.
Test [11] deals with Sensor histidine kinase VicK/WalK (Streptococcus pneumoniae). Kind of test: Induction of Streptococcus pneumoniae VicK aggregation up to 500 uM in presence of glutaraldehyde by PAGE analysis.
Test [12] relates to Thermotoga maritima. Put plainly: Induction of Thermotoga maritima HK853 aggregation up to 500 uM in presence of glutaraldehyde by PAGE analysis.

With `Fc1ccc(-c2c(-c3ccncc3)[nH]c3nccnc23)cc1`, the outcome in [1], in [2], in test [7] and in test [8] was inactive. In addition, the IC50 in test [3] came out at 22.5 µM; in test [4] it was 2.7 µM; in [5], 101 µM; in test [6], 6.26 µM; in test [9] it was 23.7 µM. In addition, the inhibition in test [10] came out at 79.9%.

As to `O=[N+]([O-])c1ccc2c(c1)C(c1ccccc1Cl)=Nc1c[nH]nc1N2`, the outcome in test [11] and in test [12] was Active. The IC50 amounted to 160 µM in test [3] and 26.2 µM in test [9]. The compound also gave an inhibition in test [10] of 98.1%.

As for `Cn1c(-c2ccncc2)c(-c2ccc(F)cc2)c2ncccc21`, the inhibition in test [10] amounted to 15%.

In turn, `Fc1ccc(-c2c(-c3ccncc3)n(CCN3CCOCC3)c3cccnc23)cc1` displayed an inhibition in [10] of 4.8%.

On to `Nc1ncnc2c1ncn2[C@@H]1O[C@H](COP(=O)(O)OP(=O)(O)NP(=O)(O)O)[C@@H](O)[C@H]1O`, for which, in test [5], the IC50 was found to be 48.2 µM.

Turning to `CNc1ncc2cc(Oc3ccc(F)cc3F)c(=O)n(C)c2n1`, the result in test [11] and in [12] was Active. For the same compound, the IC50 is 15.2 µM in test [3], 106 µM in test [5] and 19.1 µM in test [9]. This compound also had an inhibition in test [10] of 74.7%.

As to `CONC1=NC(=O)/C(=C/c2ccc3ncccc3c2)S1`, the half-inhibitory concentration (IC50) in test [3] stood at 27.1 µM; in test [5], 124 µM; in test [9], 21.6 µM. Besides, the inhibition in test [10] amounted to 90.1%.

Regarding `Nc1ncnc2c1ncn2[C@@H]1O[C@H](COP(=O)(O)OP(=O)(O)O)[C@@H](O)[C@H]1O` [ADENOSINE DIPHOSPHATE], the half-maximal inhibitory concentration (IC50) in test [5] is 13.7 µM.

The compound `OCCn1c(-c2ccncc2)c(-c2ccc(F)cc2)c2ncccc21` registered an inhibition in test [10] of 5.8%.

In the case of `O=C1C(c2c[nH]c3ccccc23)=C(c2c[nH]c3ccccc23)C(=O)N1O`, the result in test [11] and in [12] was Active. For the same compound, the IC50 is over 300 µM in test [3] and 96 µM in [9]. For the same compound, in test [10], the inhibition stood at 81.2%.

For `Fc1ccc(-c2c(-c3ccncc3)[nH]c3cccnc23)cc1`, in test [10], the inhibition is 6.5%.

Consider `Cc1cc(C)c2c(n1)sc1c(N)ncnc12`, for which the concentration for half-maximal inhibition (IC50) in test [3] is 42.2 µM; in [5], 99 µM; in [9], 38.3 µM. For the same compound, the inhibition in test [10] stood at 73.7%.

Turning to `COc1cc[nH]c1/C=C1\C(=O)Nc2ccc([N+](=O)[O-])c(C3CC[C@@H](O)C3)c21` (stereo partly specified), the result in test [11] and in [12] was Active. Further, the IC50 in test [3] was found to be 13 µM; in test [9] it was 12 µM. The compound also yielded an inhibition in test [10] of 66.3%.

Consider `Cn1cc(C2=C(c3cccc(NCC(O)CO)c3)C(=O)NC2=O)c2cc(Cl)ccc21` (stereo unspecified), for which the outcome in test [11] and in test [12] was Active. Moreover, the results for the half-maximal inhibitory concentration (IC50) in test [3] and in [9] were 24.4 µM and 21.9 µM, respectively. Further, the inhibition in test [10] was 79.2%.

`O=C1N=C(N[C@H](CO)c2ccccc2)S/C1=C\c1ccc2ncccc2c1`: the outcome in test [11] and in test [12] was Active. For the same compound, the IC50 was found to be 12 µM in test [3], 282 µM in test [5] and 12 µM in [9]. The inhibition in [10] was 65.5%.

Broadly, the IC50 is the concentration at which inhibition is half-maximal. What is called inhibition is the percentage by which the read-out fell short of the control. The low end stands for little suppression, the high end for strong suppression.
